PLC-beta3 inh = PLC-beta3 (human) inhibition, primary screen | 0.18% of 370,000 active | inhibition, % at 12.2 µM | Q01970 | Purified PLC-beta3, fluorogenic substrate, fluorescence; in the data active = inhibition above about 11%
Tn6 DDE FP = disrupts Tn6 cyclic peptide binding to fibrin D-Dimer-E complex; P02675; Fibrin DD(E) TRITC-Tn6 fluorescence polarization displacement; inhibition, % at 8.3 µM; 0.21% of 370,000 active; AID 720509;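 active = inhibition above a per-campaign cutoff: mean of compounds within control limits plus 3 SD, cut at about 15% in these data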
Target sequence (P02675 whole entry, looked up): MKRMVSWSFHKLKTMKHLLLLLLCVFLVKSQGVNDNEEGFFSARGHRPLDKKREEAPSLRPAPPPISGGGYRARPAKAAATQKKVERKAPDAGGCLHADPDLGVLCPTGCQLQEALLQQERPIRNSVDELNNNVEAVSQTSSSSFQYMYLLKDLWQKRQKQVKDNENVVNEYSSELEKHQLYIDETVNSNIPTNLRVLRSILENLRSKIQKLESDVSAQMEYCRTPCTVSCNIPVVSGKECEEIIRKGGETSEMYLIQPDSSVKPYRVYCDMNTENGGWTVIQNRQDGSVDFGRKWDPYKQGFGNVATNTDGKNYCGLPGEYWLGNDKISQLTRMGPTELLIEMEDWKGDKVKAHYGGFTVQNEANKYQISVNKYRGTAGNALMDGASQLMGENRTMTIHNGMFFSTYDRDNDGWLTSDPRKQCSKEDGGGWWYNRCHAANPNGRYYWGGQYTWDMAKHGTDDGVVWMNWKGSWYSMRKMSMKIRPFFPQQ
PLCg1 inh = inhibitors of human phospholipase C gamma1. purified PLC-gamma1, fluorogenic substrate, fluorescence. P19174. inhibition, % at 12.2 µM. AID 720700. 0.84% of 370,000 active; in the data active = inhibition above about 9.5%
ADAM17 inh = ADAM17 inhibition, QFRET primary screen; AID 720648; recombinant ADAM17, EDANS/DABCYL FRET peptide cleavage; 0.83% of 370,000 active; P78536; inhibition, % at 6.95 µM;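 active = inhibition above the mean of compounds lying between control limits plus 3 SD, set per campaign, cut at about 8.5% in these data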
ADAM10 inh = inhibitors of human ADAM10; O14672; recombinant ADAM10, EDANS/DABCYL FRET peptide cleavage, 3 h; inhibition, % at 7 µM; 0.62% of 370,000 active; AID 720582;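 active = inhibition above a per-campaign cutoff equal to the mean of compounds falling between control-based bounds plus 3 SD, cut at about 20% in these data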
Tn7 DDE FP = disrupts Tn7 cyclic peptide binding to fibrin D-Dimer-E complex. AID 720508. 0.13% of 370,000 active. inhibition, % at 8.3 µM. P02675. FP displacement of FITC-Tn7 peptide from fibrin DD(E); 0% = median of compound wells per plate;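 active = inhibition above the mean of compounds falling within the control limits plus 3 SD of them, cut at about 14% in these data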
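assay system = human clot-derived fibrin DD(E) complex | quantity = Fibrin-DD(E) at 2 µM final | timing = 10 min preincubation, 3 h with tracer, room temperature | signal = fluorescence polarization | measure = percent inhibition | benchmarks = high control wells with 10 µM unlabelled Aha-Tn7 peptide (full inhibition) | replicates = singlicate testing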
ADAM10 counter = ADAM10 inhibition, counter-screen for ADAM17 exosite hits; AID 743256; shares compounds with ADAM17 inh; inhibition, % at 6.95 µM; recombinant ADAM10, EDANS/DABCYL FRET peptide cleavage, 3 h; 47% of 2,900 active;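 active = mean inhibition over the triplicate runs exceeds the activity threshold set in the earlier primary screen, cut at about 20% in these data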
ADAM17 confirm = human ADAM17 inhibition, confirmation | shares compounds with ADAM17 inh | AID 743257 | inhibition, % at 6.95 µM | recombinant ADAM17, EDANS/DABCYL QFRET peptide cleavage | 65% of 2,900 active;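 active = mean inhibition across replicates above the hit cutoff set in the primary screen, cut at about 8.5% in these data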
A number is an active result; i = inactive; nt = no result given. The list is not random: actives were taken first. Their share in the collection is about 2.3%.

SMILES	PLC-beta3 inh	Tn6 DDE FP	PLCg1 inh	ADAM17 inh	ADAM10 inh	Tn7 DDE FP	ADAM10 counter	ADAM17 confirm
O=C(Nc1cccc(O)c1)C1CC(c2c(F)cccc2Cl)=NO1 (centres undefined)	i	i	i	i	i	i	nt	nt
CC1(C)CC(=O)N(CC(=O)N2CCN(Cc3ccccc3)CC2)c2ccccc2S1(=O)=O	i	i	i	i	i	i	nt	nt
O=C(CSc1nc(-c2ccco2)cc(C(F)(F)F)n1)Nc1ccc2c(c1)OCO2	i	i	i	i	i	i	nt	nt
OCCn1c(CSc2nnc(-c3ccco3)n2-c2ccccc2)nc2ccc(Cl)cc21	i	i	i	11	i	i	i	i
O=S1(=O)c2c(NCc3ccco3)cccc2Oc2ccccc2CN1Cc1cn(Cc2cccc(F)c2)nn1	i	i	i	i	i	i	nt	nt
Cc1cc(NC(=O)COC(=O)CNC(=O)c2cccs2)c([N+](=O)[O-])cc1C	i	i	i	i	i	i	nt	nt
O=C(CCCNC(=O)c1ccc(Cl)cc1)Nc1ccccc1F	i	i	i	i	i	i	nt	nt
O=C(OCc1cnc(Cl)s1)c1cccc(Cl)c1Cl	i	i	i	9.0	i	i	i	11.9
C=CCN(CC#CC1=CCCCC1)CC1CC1	i	i	i	i	i	i	nt	nt
O=S1(=O)c2c(cccc2N2CCSCC2)Oc2ccccc2CN1Cc1cn(Cc2ccc(C(F)(F)F)cc2)nn1	i	i	i	i	i	i	nt	nt
CCC[C@H]1[C@@H](NCC2CCCCC2)CC[C@@]23CCCN2C(=O)CCC[C@@H]13	i	i	i	i	i	i	nt	nt
O=C(CSc1nnc(-c2cccs2)n1Cc1ccco1)Nc1ccc2c(c1)OCO2	i	i	i	i	i	i	nt	nt
CCCCN(C(=O)C1CC(=O)N(c2ccc(C)cc2)C1)c1c(N)n(CCC)c(=O)[nH]c1=O (centres undefined)	i	i	i	11	i	i	i	i
C=CCN1C(=O)[C@@H](CC(=O)N2CCOCC2)[C@]2(C(=O)OCC)CCCCC/C=C/12	i	i	i	i	i	i	nt	nt
O=C(NC1CC1)c1ccc2c(c1)C1C3CCC(C3)C1C(c1ccccc1)N2 (centres undefined)	i	i	i	9.6	i	i	i	9.4
CC(C)CC1NC(=O)c2ccc(Cl)cc2-n2c1nc1cc(F)ccc1c2=O (centres undefined)	i	i	i	11	i	i	21	12
c1ccc(-n2c(SCc3cccc4ccccc34)nnc2-c2ccccn2)cc1	i	i	i	9.2	i	i	i	12.1
C/C=C/C(=O)OCC(=O)Nc1nc2ccc(C)cc2s1	i	i	i	9.3	i	i	i	i
CCOC(=O)Cc1csc(NC(=O)c2ccc(Cl)s2)n1	i	i	i	i	i	i	nt	nt
CCN(CC)S(=O)(=O)c1ccc2c(c1)nc(CCC(=O)Nc1ccc3c(c1)OCO3)n2CC	i	i	i	8.9	i	i	i	i
C[C@H](NC(=O)OCc1ccccc1)P(=O)(O)O	i	i	i	i	i	i	nt	nt
COc1ccc(-c2cn[nH]c2-c2ccc(OCc3ccc([N+](=O)[O-])cc3)cc2O)cc1OC	i	i	i	9.8	i	i	25	14
Cc1cn(CCC(=O)Nc2ccccc2N2CCOCC2)c2ccccc12	i	i	i	8.9	i	i	24.8	12.0
CC(C)C[C@H](NC1(C(=O)NC2CCCCC2)CCN(C(=O)OC(C)(C)C)CC1)C(=O)NCCc1c[nH]c2ccccc12	i	i	i	i	i	i	nt	nt

Screens (PubChem)
